Experimental data reported in ChEMBL document CHEMBL1144774, “Vasorelaxing alkaloids and flavonoids from Cassytha filiformis” (J Nat Prod, 2008).

Test system: Aorta
Test: Vasorelaxation activity in Sprague-Dawley rat aortic assessed as inhibition of phenylephrin-induced contraction
Type: functional, tissue-based
How it was run: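 Endothelium-intact aortic rings from adult male rats (280–320 g) held isometrically at 1.8 g passive tension for 60 min; endothelium confirmed by >98% relaxation to acetylcholine (3 µM). Tonic contraction to phenylephrine (0.3 µM) set as 100%. Compound added cumulatively, 0.01–100 µM, one curve per ring. IC50 taken from percent-relaxation curves; mean ± SE of n independent experiments.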

In order of falling IC50:
1. COC1=C[C@@]23CCN(C)[C@@H](Cc4ccc(OC)c(O)c42)C3=CC1=O  32.8 µM
2. COc1cc2c(cc1O)C(=O)c1nccc3c(OC)c4c(c-2c13)OCO4 [ISOFILIFORMINE]  32 µM
3. COC1=C[C@@]23CCN(C)[C@@H](Cc4cc(OC)c(OC)cc42)C3=CC1=O  28.9 µM
4. COc1cc(-c2oc3cc(O)cc(O)c3c(=O)c2O[C@@H]2O[C@H](CO)[C@@H](O)[C@H](O)[C@H]2O)ccc1O  23.6 µM
5. COc1cc(-c2oc3cc(O)cc(O)c3c(=O)c2O[C@@H]2O[C@H](CO[C@@H]3O[C@@H](C)[C@H](O)[C@@H](O)[C@H]3O)[C@@H](O)[C@H](O)[C@H]2O)ccc1O [NARCISSIN]  16.8 µM
6. COc1ccc2c(c1OC)-c1c3c(c(OC)c4c1[C@H](C2)NCC4)OCO3  16.5 µM
7. COc1ccc2c(c1C(=O)O)-c1c3c(c(OC)c4c1[C@H](C2)NCC4)OCO3 [CASSYTHIC ACID]  2.48 µM
8. CN1CCc2cc3c(c4c2[C@@H]1Cc1cc2c(cc1-4)OCO2)OCO3 [NEOLITSINE]  0.29 µM
9. COc1cc2c(cc1O)C[C@@H]1NCCc3c(OC)c4c(c-2c31)OCO4 [CASSYTHINE]  0.09 µM
10. COc1cc2c(cc1OC)-c1c3c(cc4c1[C@H](C2)N(C)CC4)OCO3 [DICENTRINE]  0.08 µM
